Columns and labels:
[1] = Metabolic stability in Sprague-Dawley rat liver microsomes assessed as compound remaining at 1 uM after 15 mins; assay type: ADME; settings: read-out: Stability
Method in brief: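 Rat liver microsomes incubated with compound for 15 min. Stability expressed as percent of parent remaining.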

[2] = Metabolic stability in human liver microsomes assessed as compound remaining at 1 uM after 15 mins; assay type: ADME; settings: read-out: Stability
Method in brief: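 Compound incubated with human liver microsomes for 15 min. Read-out is percent parent remaining.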

[3] = biological target: Voltage-gated inwardly rectifying potassium channel KCNH2 (Homo sapiens, UniProt Q12809); test: Displacement of [3H]-astemizole from human ERG expressed in HEK293 cells after 60 mins by scintillation counting analysis; assay type: cell-based
Sequence of Voltage-gated inwardly rectifying potassium channel KCNH2 (Q12809 whole entry): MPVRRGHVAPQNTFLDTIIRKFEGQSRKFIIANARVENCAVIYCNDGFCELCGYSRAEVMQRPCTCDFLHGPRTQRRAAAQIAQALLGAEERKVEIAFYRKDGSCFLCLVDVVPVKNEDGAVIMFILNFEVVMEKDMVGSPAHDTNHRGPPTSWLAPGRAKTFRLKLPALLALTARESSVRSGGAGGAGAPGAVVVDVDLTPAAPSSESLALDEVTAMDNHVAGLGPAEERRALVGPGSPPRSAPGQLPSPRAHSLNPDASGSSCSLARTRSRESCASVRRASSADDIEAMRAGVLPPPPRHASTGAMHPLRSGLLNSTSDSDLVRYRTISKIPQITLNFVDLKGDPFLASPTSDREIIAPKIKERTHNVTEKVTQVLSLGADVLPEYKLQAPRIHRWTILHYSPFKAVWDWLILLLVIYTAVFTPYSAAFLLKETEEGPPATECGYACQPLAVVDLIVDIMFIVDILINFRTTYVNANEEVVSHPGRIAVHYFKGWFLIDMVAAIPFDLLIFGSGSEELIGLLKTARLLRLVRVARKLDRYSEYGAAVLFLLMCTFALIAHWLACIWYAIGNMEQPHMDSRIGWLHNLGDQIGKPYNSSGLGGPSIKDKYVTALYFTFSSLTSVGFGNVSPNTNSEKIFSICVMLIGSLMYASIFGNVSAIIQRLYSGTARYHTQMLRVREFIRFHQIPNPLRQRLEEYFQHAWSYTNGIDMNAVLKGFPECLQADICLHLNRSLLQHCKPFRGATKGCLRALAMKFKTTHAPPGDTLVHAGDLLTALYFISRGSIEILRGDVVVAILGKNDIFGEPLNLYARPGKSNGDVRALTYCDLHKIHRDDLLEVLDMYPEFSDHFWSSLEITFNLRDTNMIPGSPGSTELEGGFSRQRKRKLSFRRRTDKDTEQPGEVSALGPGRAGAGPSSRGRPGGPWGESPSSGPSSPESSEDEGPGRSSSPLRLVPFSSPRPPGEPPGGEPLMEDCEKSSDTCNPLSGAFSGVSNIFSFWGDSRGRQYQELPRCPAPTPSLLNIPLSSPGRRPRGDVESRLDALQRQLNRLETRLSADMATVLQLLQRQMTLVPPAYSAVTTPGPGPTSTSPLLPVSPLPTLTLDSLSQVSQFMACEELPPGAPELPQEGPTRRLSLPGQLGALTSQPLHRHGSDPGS

[4] = Apparent permeability across apical to basolateral side in human Caco2 cells at 10 uM after 60 mins by LC/MS/MS analysis; assay type: ADME, cell-based; settings: Caco-2
Method in brief: (§1)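 Caco-2 monolayer permeability measured in both directions, apical-to-basolateral and basolateral-to-apical. Reported as P_app (×10−⁶ cm/s), given as A−B/B−A pairs.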

[5] = Apparent permeability across basolateral to apical side in human Caco2 cells at 10 uM […] by LC/MS/MS analysis; assay type: ADME, cell-based; settings: Caco-2; method in brief: as §1
[6] = Clearance in Sprague-Dawley rat; assay type: ADME, organism-based; settings: in vivo
[7] = Volume of distribution at steady state in Sprague-Dawley rat; assay type: ADME, organism-based; settings: in vivo, read-out: Vdss
[8] = Half life in Sprague-Dawley rat at 1 mg/kg, iv; assay type: ADME, organism-based; settings: in vivo
[9] = Oral bioavailability in Sprague-Dawley rat at 10 mg/kg; assay type: ADME, organism-based; settings: in vivo
[10] = Drug uptake in Sprague-Dawley rat brain at 3 mg/kg, po measured at 1 hr; assay type: ADME, organism-based; settings: read-out: Drug uptake
Method in brief: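 Rats dosed orally at 3 mg/kg. Brain drug concentration (μM) measured at 1 h post-dose.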

Rattus norvegicus [11] = test: Ex vivo histamine H3 receptor occupancy in Sprague-Dawley rat striatum at 3 mg/kg, po measured at 1 hr by autoradiographic analysis; assay type: functional
Method in brief: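 After a 3 mg/kg oral dose in rats, ex vivo H3 receptor occupancy was determined by autoradiography at 1 h. Values are mean ± SD.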

[12] = Inhibition of CYP450 in human liver microsomes; assay type: ADME
Rattus norvegicus [13] = test: Ex vivo histamine H3 receptor occupancy in Sprague-Dawley rat striatum at 10 mg/kg, sc by autoradiographic analysis; assay type: functional
Method in brief: (§2)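 Ex vivo H3 receptor occupancy measured after 10 mg/kg subcutaneous dosing in rats. Plasma Cmax was determined in parallel.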

Rattus norvegicus [14] = test: Ex vivo histamine H3 receptor occupancy in Sprague-Dawley rat striatum assessed as maximum plasma concentration required to cause >80% receptor occupancy at 10 mg/kg, sc; assay type: functional; method in brief: as §2
Homo sapiens = species: Homo sapiens; test: Ex vivo histamine H3 receptor occupancy in human assessed as plasma concentration required to cause maximal receptor occupancy; assay type: functional
Rattus norvegicus [15] = species: Rattus norvegicus; test: Toxicity in rat assessed as phospholipidosis; assay type: organism-based; settings: in vivo
Canis familiaris = species: Canis familiaris; test: Toxicity in dog assessed as phospholipidosis; assay type: organism-based, Canis lupus familiaris; settings: in vivo
[16] = Tmax in po dosed human; assay type: ADME, organism-based; settings: in vivo
Method in brief: (§3)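 Humans given single oral doses. Time to peak plasma concentration and mean t1/2 were determined across the dose range (10–400 mg).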

[17] = Half life in human; assay type: ADME, organism-based; settings: in vivo; method in brief: as §3
[18] = biological target: Voltage-gated L-type calcium channel (Rattus norvegicus, UniProt P22002+Q02485+P27732); test: Binding affinity to rat L-type calcium channel at 1 uM
Rattus norvegicus [19] = species: Rattus norvegicus; test: Toxicity in rat assessed as phospholipidosis; settings: in vivo
Histamine H3 receptor = Histamine H3 receptor (Homo sapiens, UniProt Q9Y5N1); test: Displacement of N-[3H]methylhistamine from human histamine H3 receptor expressed in human SK-N-MC cells after 45 mins; assay type: cell-based
Sequence of Histamine H3 receptor (Q9Y5N1 whole entry): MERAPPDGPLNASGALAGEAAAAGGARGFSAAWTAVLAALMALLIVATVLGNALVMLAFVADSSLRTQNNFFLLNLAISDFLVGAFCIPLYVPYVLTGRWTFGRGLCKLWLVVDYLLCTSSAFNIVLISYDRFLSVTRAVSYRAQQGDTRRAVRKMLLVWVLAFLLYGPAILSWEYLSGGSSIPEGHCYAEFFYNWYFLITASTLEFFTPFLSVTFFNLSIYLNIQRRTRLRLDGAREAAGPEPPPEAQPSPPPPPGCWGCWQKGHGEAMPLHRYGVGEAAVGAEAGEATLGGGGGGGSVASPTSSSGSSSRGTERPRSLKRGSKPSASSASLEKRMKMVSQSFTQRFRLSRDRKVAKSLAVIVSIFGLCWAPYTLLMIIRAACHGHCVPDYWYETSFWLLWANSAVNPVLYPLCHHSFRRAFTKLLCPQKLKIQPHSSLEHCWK

remaining at 0.25 h, 1 µM [1] [%]	remaining at 0.25 h, 1 µM [2] [%]	Papp A→B at 1 h, 10 µM [4] [×10⁻⁶ cm/s]	Papp B→A at 10 µM [5] [×10⁻⁶ cm/s]	clearance [6] [mL/min/kg]	Vd [7] [L/kg]	half-life [8] [h]	bioavailability [9] [%]	concentration at 1 h [10] [nM]	Activity [18]	Structure (SMILES)	IC50 [3] [µM]	Occ (Rattus norvegicus [11]) [%]	further results
44.1	96.1	108	37.8	21.6	1.7	0.9	112	2540	Not Active	Cl.O=C(c1ccc(CN2CCOCC2)cc1)N1CCN(C2CC2)CC1	> 10	58	inhibition (INH) [12]: Not Active; Occ (Rattus norvegicus [13]): >80%; Activity (Rattus norvegicus [14]): 1933 ng/mL; Activity (Homo sapiens): 200 ng/mL; Activity (Rattus norvegicus [15]): Non-toxic; Activity (Canis familiaris): Non-toxic; Tmax [16]: 0.5 h; half-life [17]: 13.9 h; Activity (Rattus norvegicus [19]): Non-toxic
49.6	85.4	71.2	22.4	34.9	6.4	2.1	85	8100	Not Active	O=C(c1ccc(CN2CCOCC2)cc1)N1CCN(C2CCC2)CC1	> 10	96	Ki (Histamine H3 receptor): 0.0013 µM
–	–	–	–	113	20.3	2.1	31	–	–	O=C(c1ccc(CN2CCC(F)CC2)cc1)N1CCN(C2CCC2)CC1	> 10	–	–
–	–	12.4	14.8	26.1	39.4	20	52	480	Not Active	CC(C)N1CCN(C(=O)c2ccc(CN3CCCCC3)cc2)CC1	> 30	90	–

— ChEMBL document CHEMBL3576859, “Novel benzamide-based histamine h3 receptor antagonists: the identification of two candidates for clinical development” (ACS Med Chem Lett, 2015)
